Experimental data as given in publication PMC4704638 (Brazilian Journal of Microbiology, 2015).

tested on: Streptomyces canarius L-glutaminase; assay: ammonia release, Lineweaver-Burk plot; format: biochemical; conditions: read-out: Km (mmol ^-1); 10-100 mM substrate
Procedure, shortened: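 Purified enzyme (ammonium sulphate 50-80% cut, dialysis, DEAE-cellulose; 132.2 U/mg protein) in potassium phosphate buffer pH 8 with L-glutamine, L-asparagine or L-aspartic acid, each separately at 10-100 mM, under standard assay conditions. Deaminating activity read as liberated NH3, expressed as µmol per min per mg protein. Km and Vmax from Lineweaver-Burk fit of 1/S versus 1/activity.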

Km [µM]	Structure (SMILES)
129	NC(=O)CC[C@H](N)C(=O)O [L-glutamine]
5380	N[C@@H](CC(=O)O)C(=O)O [L-aspartic acid]
137	NC(=O)C[C@H](N)C(=O)O [L-asparagine]
